Assay outcomes as filed in PubChem.
SMARCA2 act – activators of SMARCA2 function. MG213 cells, MMTV-luciferase reporter, dexamethasone, overnight. activation, % at 9.1 µM. actives 1% (n = 370,000). AID 652017; in the data active = activation above about 7.8%;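 note: 0% = vehicle wells and 100% = reference activator wells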
GalR3 antag – human GalR3 antagonism | actives 0.44% (n = 360,000) | AID 651719 | inhibition, % at 3 µM | HEK293 GalR3-CNG cAMP membrane potential fluorescence; galR3 body fused to GalR1 C-terminus;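 active = inhibition above the screen-wide average plus 3 SD, cut at about 13% in these data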;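 note: forskolin and galanin both at EC90 stimulate the cells; cAMP rise reported by CNG channel membrane potential dye signal; 0% = forskolin plus galanin with DMSO and 100% = forskolin alone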
NR2E3 ag-1 – activates human NR2E3 receptor. inhibition of corepressor binding, % at 3.98 µM. actives 0.35% (n = 360,000). CHO-S Gal4-NCOR/VP16-NR2E3 two-hybrid, luciferase;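 active = inhibition above the mean of all tested compounds plus 3 SD, cut at about 70% in these data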;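 note: 0% = DMSO with NR2E3 transfected cells and 100% = cells lacking NR2E3 construct; higher means lower luciferase signal from less NR2E3 corepressor binding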
Target sequence (Q9Y5X4 whole entry, looked up, the tested form may be a part): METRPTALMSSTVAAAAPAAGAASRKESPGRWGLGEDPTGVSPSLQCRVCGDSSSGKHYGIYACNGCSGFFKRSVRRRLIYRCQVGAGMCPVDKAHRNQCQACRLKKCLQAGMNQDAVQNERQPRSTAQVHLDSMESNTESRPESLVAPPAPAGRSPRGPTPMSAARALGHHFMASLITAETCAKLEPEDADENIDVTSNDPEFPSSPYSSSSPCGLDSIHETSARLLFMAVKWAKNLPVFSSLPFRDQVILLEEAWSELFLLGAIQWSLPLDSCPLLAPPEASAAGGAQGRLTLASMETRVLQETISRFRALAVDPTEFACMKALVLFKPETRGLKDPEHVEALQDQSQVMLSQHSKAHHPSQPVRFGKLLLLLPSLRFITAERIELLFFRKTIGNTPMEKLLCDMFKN
NR2F2 inh – blocks human COUP-TFII nuclear receptor. actives 0.7% (n = 370,000). P24468. inhibition, % at 8.6 µM. HEK293T NGFI-A luciferase reporter, luminescence;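 active = inhibition above a per-plate cutoff, mean inhibition of test wells between control levels plus 3 SD, cut at about 38% in these data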;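 note: cells cotransfected with COUP-TFII expression vector driving the NGFI-A reporter; 0% = median of COUP-TF2 test wells and 100% = reporter-only cells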
NR2E3 ag-2 – NR2E3 (human) agonism; GST-NR2E3/biotin-RetCOR TR-FRET, 1536-well; inhibition of corepressor binding, % at 4.78 µM; actives 0.12% (n = 320,000); AID 2300;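 active = percent inhibition above the cutoff of mean plus 3 SD of all tested compounds, set per screening campaign, cut at about 20% in these data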;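 note: 0% = DMSO wells and 100% = biotin wells as full block of FRET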
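System: GST-NR2E3 and biotin-RetCOR proteins; probe or stimulus: 7 nM biotin-RetCOR; doses: compound at 4.8 µM, single dose; schedule: Compound–protein incubation for 5 h at 4 °C; detection: time-resolved FRET; read-out: percent inhibition; controls: biotin wells as high control, 0.6% DMSO wells as low control; format: 1536-well plates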
SMARCA2 act conf – SMARCA2 activation, confirmation screen. shares compounds with SMARCA2 act. actives 30% (n = 3,500). activation, % at 9.1 µM. MG213 cells, MMTV-luciferase with dexamethasone, luminescence, overnight; MG213 cells expressing E1A, Rb sequestered; DMSO wells 0%, reference activator 100%;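 active = activation above its plate's cutoff, the mean activation of tested wells plus 3 SD, cut at about 7.9% in these data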
VP16 Luc act – GAL4-VP16 reporter activation counter-screen | shares compounds with SMARCA2 act | HEK293 GAL4-VP16 pG5luc reporter, luciferase luminescence; scaled: DMSO wells 0%, SAHA wells 100% | activation, % at 9.1 µM | actives 41% (n = 3,500);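 active = activation above the solvent-only control well mean plus 3 SD, averaged across control plates, cut at about 5.2% in these data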
The depositor's hits bear a star; · = no result shown. Hits are enriched below; roughly 2.2% of the tested compounds scored in any of these assays.

SMILES	SMARCA2 act	GalR3 antag	NR2E3 ag-1	NR2F2 inh	NR2E3 ag-2	SMARCA2 act conf	VP16 Luc act
COc1nc(OC)nc(N2CCC(C(=O)N(C)Cc3ccco3)CC2)n1	-6	·	·	9	·	·	·
O=C(/C=C/c1ccc(O)cc1)c1ccc(O)cc1O	8.1*	·	-26	-43	0	11*	1
Cn1c2ccccc2c(=O)c2cc(NCCCN3CCOCC3)ccc21	15*	-5	-46	-94	·	18*	8.7*
O=C(CSc1ccccn1)Nc1ccc2c(c1)OCCO2	8.4*	-2	-14	-35	-2	8.4*	12*
C/C(=N\NC(=O)c1ccc(F)cc1)c1ccccn1	9.6*	-11	-61	-18	-1	-12	-3
Cc1nn(CCOc2ccccc2)c(=O)n1-c1c(F)cccc1F	9.8*	-4	-60	-48	0	3	8.0*
COc1cnc(-c2ccccn2)nc1Oc1ccc(F)cc1F	-1	-4	44	-4	4	·	·
Cc1cc(=O)[nH]c(SCC(=O)Nc2ccc(F)cc2)c1C#N	-1	-3	-12	-4	4	·	·
CCn1nc(C)cc1C(=O)N1CCc2c([nH]c3ccccc23)C1c1cc(F)ccc1F (stereo not drawn)	9.0*	-2	-78	-24	1	4	6.3*
Cc1ccc(N(C(=O)c2csnn2)C(C(=O)NC2CCCCC2)c2cccnc2)cc1 (stereo not drawn)	9.6*	-9	-27	-9	0	-2	4
COc1ccc2c(c1)CN1CN(Cc3ccc(F)cc3)S(=O)(=O)CC21 (stereo not drawn)	3	·	·	-9	·	·	·
CC(=O)NC(=S)Nc1ccc(-c2nc3ccc(C)cc3s2)cc1	18*	-4	-141	-31	4	5	9.2*
Cc1[nH]c2ccccc2c1/C=N/NC(=O)c1ccc(N)cc1	9.3*	-7	-9	-13	0	3	0
O=C(Cc1ccc2c(c1)OCO2)N1CCC(n2nc(-c3ccccc3)oc2=O)CC1	·	·	·	-6	·	·	·
Cc1cc(NC(=O)CSc2nnnn2-c2cc(Cl)ccc2C)no1	8.1*	-3	-28	-10	3	-3	1
Cc1cccc(NC(=O)/C=C/c2cccs2)n1	12*	-4	-116	-44	2	8.2*	7.9*
Cc1cc(Cl)c(S(N)(=O)=O)cc1OCC(=O)NC1CCCCC1	2	-4	-11	21	-1	·	·
COc1cc(-c2cc(NC=O)c3ncc(-c4ccc(C(C)=O)cc4)n3c2)cc(OC)c1OC	4	-6	28	-18	·	·	·
Cc1cccc(C)c1NC(=O)c1c[nH]c2ccccc12	13*	-12	-104	-20	1	8.7*	9.4*
COc1ccc(C2C(C(=O)Nc3ccc(Cl)c(Cl)c3)CCC(=O)N2c2ccc(OC)cc2)cc1 (stereo not drawn)	-2	·	·	-16	·	·	·
CCCc1cc2c(=O)c(-c3ccccn3)coc2cc1OC	11*	0	-133	-11	-3	18*	6.2*
CCCCCCN1CCN(C2CN(CCCC)S(=O)(=O)C2)CC1 (stereo not drawn)	8.7*	4	11	8	·	-3	2
O=C(O)c1ccc(N/N=C/c2cc3cc4c(cc3nc2Cl)OCCO4)cc1	8.4*	-5	-140	-49	0	8	11*
CCCCNC(=O)O[C@H]1CC[C@@]23CCCN2C(=O)CCC[C@H]3[C@H]1C	·	·	·	11	·	·	·
Cc1nc(Nc2ccccc2)sc1-c1ccccc1	5	-5	-140	-49	1	·	·
COc1cc(-c2c(C(=O)c3ccccc3)[nH]c(N)c2C(=O)NCCc2c[nH]c3ccccc23)ccc1F	2	-8	·	3	·	·	·
N#CC(Cc1cccs1)c1nc2ccccc2[nH]1 (stereo not drawn)	8.6*	-2	-44	-5	·	2	2
COc1ccc(NC(=O)c2cnc3sccn3c2=O)cc1	8.3*	-1	-47	-27	-1	8	5.2*
